How the values were obtained:
[1] = target: T1, 5-hydroxytryptamine receptor 1A (Rattus norvegicus, UniProt P19327); assay: Inhibition of [3H]8-OH-DPAT binding to Serotonin 5-HT1A receptor from rat brain cortex
T1 sequence (P19327 whole entry): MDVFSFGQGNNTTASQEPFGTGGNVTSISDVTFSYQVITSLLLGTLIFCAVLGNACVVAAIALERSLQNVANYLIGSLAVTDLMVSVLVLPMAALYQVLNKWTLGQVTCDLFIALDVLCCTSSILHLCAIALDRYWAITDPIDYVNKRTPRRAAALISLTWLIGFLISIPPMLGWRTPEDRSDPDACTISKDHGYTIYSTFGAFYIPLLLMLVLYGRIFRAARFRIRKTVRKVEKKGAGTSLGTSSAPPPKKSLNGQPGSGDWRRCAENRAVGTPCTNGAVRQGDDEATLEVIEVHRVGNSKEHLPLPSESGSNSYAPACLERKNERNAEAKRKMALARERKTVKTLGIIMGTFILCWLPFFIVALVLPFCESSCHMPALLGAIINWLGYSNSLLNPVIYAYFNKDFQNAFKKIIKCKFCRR

[2] = target: 5-hydroxytryptamine receptor 2A (Rattus norvegicus, UniProt P14842); assay: Inhibition of 0.4 nM [3H]ketanserin binding to Serotonin 5-HT2A receptor from rat brain cortex
[3] = target: T2, 5-hydroxytryptamine receptor 2C (Rattus norvegicus, UniProt P08909); assay: Inhibition of 1 nM [3H]mesulergine binding to Serotonin 5-HT2C receptor from rat brain cortex
T2 sequence (P08909 whole entry): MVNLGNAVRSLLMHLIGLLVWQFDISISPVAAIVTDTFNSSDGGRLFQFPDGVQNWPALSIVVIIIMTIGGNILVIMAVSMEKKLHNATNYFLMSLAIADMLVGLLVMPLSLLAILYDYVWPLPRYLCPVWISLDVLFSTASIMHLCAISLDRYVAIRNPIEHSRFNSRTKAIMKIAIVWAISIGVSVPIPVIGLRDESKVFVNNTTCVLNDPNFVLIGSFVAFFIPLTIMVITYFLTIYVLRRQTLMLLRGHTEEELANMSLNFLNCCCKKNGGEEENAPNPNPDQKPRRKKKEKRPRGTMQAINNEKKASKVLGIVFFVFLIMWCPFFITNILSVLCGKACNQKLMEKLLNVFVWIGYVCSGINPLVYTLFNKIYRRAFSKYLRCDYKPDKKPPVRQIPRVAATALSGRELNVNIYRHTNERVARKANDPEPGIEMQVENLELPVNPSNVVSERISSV

[4] = target: T3, Adrenergic receptor alpha-1 (Rattus norvegicus, UniProt P15823+P23944+P43140); assay: Inhibition of [3H]prazosin bindign to Adrenergic alpha 1 receptor from rat brain cortex
T3 sequence (P15823 whole entry): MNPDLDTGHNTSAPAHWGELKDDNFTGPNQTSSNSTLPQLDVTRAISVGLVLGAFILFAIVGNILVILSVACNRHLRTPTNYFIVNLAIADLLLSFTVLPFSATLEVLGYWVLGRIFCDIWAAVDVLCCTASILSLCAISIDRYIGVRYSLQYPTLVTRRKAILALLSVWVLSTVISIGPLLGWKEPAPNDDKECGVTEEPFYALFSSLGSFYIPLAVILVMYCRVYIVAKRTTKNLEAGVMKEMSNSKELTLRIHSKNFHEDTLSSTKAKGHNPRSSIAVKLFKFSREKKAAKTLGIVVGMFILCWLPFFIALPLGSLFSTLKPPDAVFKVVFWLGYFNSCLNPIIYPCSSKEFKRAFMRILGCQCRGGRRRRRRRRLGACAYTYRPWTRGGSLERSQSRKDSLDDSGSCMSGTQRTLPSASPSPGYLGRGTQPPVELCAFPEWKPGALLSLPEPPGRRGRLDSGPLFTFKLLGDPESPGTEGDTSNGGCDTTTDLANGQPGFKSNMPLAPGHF
T3 sequence (P23944 whole entry): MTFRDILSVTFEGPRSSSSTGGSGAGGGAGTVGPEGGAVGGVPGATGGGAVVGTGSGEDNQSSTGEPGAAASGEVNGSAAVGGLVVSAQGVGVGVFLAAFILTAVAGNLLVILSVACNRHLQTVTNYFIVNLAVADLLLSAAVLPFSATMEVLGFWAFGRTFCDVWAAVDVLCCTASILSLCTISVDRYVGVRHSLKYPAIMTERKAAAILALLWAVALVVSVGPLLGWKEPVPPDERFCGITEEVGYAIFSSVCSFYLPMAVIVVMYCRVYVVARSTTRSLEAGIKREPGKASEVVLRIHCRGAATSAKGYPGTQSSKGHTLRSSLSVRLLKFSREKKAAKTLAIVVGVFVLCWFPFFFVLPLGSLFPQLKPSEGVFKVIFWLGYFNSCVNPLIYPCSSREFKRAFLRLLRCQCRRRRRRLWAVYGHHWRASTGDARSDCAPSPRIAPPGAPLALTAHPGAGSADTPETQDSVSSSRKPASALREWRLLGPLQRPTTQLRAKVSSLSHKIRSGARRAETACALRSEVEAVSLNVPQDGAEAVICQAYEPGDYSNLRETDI
T3 sequence (P43140 whole entry): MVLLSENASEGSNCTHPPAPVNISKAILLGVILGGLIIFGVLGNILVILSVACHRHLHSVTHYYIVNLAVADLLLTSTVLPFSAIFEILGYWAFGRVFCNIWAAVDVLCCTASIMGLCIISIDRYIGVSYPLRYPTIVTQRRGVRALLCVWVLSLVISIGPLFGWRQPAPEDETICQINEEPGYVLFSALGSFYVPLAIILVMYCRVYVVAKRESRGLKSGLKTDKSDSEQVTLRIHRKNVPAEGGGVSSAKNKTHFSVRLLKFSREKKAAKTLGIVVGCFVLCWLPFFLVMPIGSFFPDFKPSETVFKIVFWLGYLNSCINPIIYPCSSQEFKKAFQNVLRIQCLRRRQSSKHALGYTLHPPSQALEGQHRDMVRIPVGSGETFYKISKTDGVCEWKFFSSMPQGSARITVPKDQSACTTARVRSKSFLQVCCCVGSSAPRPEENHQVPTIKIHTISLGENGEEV
Outline: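 Cortical membranes in 50 mM Tris-HCl pH 7.4, 10 mg fresh tissue per tube, with [3H]prazosin 0.4 nM final; 30 min at 25 °C, then vacuum filtration on GF/B and scintillation counting. 10 μM phentolamine defined nonspecific binding. Six test concentrations in triplicate; IC50 from competition curves, Ki by Cheng–Prusoff using Scatchard KD.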

[5] = target: T4, Adrenergic receptor alpha-2 (Rattus norvegicus, UniProt P22086+P19328+P22909); assay: Inhibition of [3H]yohimbine binding to Adrenergic receptor alpha 2 receptor from rat brain cortex
T4 sequence (P22086 whole entry): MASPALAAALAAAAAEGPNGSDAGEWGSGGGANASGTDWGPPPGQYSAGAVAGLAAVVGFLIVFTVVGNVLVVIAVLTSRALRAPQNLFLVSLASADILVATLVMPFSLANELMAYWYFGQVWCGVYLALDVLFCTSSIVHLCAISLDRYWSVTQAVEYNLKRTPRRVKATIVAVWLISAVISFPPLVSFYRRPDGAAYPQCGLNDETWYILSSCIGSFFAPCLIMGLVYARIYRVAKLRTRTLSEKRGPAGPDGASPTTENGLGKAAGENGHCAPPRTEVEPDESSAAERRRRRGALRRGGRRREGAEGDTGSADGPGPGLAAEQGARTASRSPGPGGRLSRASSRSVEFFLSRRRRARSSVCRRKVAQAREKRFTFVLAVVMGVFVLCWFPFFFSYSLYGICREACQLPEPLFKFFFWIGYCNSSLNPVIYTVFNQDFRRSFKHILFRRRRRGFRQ
T4 sequence (P19328 whole entry): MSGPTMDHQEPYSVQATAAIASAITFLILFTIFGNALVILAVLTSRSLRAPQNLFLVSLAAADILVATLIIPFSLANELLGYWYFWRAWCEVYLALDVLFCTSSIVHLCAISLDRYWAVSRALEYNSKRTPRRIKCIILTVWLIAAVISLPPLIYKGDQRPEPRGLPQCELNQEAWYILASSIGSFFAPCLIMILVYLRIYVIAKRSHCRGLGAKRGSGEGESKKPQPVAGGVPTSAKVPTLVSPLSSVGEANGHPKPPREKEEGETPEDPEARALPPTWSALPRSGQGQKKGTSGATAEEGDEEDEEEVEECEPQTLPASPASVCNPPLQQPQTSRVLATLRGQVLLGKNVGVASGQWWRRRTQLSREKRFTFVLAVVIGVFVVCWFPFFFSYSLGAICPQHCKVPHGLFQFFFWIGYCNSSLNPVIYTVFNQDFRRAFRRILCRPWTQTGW
T4 sequence (P22909 whole entry): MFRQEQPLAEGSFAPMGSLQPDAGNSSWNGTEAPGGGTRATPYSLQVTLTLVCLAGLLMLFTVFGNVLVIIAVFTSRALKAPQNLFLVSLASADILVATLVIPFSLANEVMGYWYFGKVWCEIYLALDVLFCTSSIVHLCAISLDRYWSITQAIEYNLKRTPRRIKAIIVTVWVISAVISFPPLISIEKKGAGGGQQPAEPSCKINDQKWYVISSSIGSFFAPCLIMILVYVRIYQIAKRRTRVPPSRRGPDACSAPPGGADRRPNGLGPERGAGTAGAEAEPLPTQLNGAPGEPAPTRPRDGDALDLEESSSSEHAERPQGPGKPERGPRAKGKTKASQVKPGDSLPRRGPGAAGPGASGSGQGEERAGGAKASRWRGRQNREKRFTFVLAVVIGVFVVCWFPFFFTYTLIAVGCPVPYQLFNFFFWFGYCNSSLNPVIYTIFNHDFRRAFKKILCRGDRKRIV
Outline: (§1)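 Brain cortex homogenized in 5 mM Tris-HCl/5 mM EDTA, washed three times at 50 000g, resuspended in 50 mM Tris-HCl/0.5 mM EDTA pH 7.5; 10 mg fresh tissue per tube. [3H]yohimbine 1 nM final, 30 min at 25 °C, GF/B filtration, scintillation counting. Six concentrations in triplicate; IC50 converted to Ki (Cheng–Prusoff).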

D(2) dopamine receptor = D(2) dopamine receptor (Rattus norvegicus, UniProt P61169); assay: Inhibition of [3H]spiperone binding to Dopamine D2 receptor from rat striatum
Outline: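 Rat striatal membranes washed twice at 50 000g, resuspended in Tris-HCl pH 7.1 with NaCl, KCl, CaCl2, MgCl2, ascorbic acid, 10 μM pargyline; 3 mg fresh tissue per tube. [3H]spiperone 0.4 nM final, 15 min at 37 °C, GF/B filtration, scintillation counting. Nonspecific defined with 1 μM (+)-butaclamol. Six concentrations, triplicate; Ki via Cheng–Prusoff.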

D(1A) dopamine receptor = D(1A) dopamine receptor (Rattus norvegicus, UniProt P18901); assay: Inhibition of [3H]SCH-23,390 binding to Dopamine D1 receptor from rat striatum
Outline: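 Rat striatal membranes washed twice by 50 000g spins, resuspended in Tris-HCl pH 7.1 with NaCl, KCl, CaCl2, MgCl2, ascorbic acid, 10 μM pargyline; 3 mg fresh tissue per tube. [3H]SCH-23390 at 0.4 nM final, 15 min at 37 °C, GF/B filtration, scintillation counting. Nonspecific with 0.1 μM piflutixol. Six concentrations in triplicate; IC50 converted to Ki by Cheng–Prusoff.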

[6] = target: T4, Adrenergic receptor alpha-2; assay: Inhibition of [3H]yohimbine binding to Adrenergic alpha 2 receptor from rat brain cortex; outline: as §1

D(2) dopamine receptor, sequence (P61169 whole entry): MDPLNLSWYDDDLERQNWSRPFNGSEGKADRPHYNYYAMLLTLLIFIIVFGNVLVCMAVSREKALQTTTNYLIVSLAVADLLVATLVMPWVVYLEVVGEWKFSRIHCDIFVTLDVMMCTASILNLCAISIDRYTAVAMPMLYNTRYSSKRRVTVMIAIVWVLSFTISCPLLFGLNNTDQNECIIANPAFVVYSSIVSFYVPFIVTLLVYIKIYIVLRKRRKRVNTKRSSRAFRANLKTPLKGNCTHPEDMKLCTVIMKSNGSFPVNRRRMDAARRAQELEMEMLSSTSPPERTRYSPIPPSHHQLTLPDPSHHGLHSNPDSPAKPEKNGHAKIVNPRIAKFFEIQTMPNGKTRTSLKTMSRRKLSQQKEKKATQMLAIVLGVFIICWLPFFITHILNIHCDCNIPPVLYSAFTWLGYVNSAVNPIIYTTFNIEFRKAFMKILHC
D(1A) dopamine receptor, sequence (P18901 whole entry): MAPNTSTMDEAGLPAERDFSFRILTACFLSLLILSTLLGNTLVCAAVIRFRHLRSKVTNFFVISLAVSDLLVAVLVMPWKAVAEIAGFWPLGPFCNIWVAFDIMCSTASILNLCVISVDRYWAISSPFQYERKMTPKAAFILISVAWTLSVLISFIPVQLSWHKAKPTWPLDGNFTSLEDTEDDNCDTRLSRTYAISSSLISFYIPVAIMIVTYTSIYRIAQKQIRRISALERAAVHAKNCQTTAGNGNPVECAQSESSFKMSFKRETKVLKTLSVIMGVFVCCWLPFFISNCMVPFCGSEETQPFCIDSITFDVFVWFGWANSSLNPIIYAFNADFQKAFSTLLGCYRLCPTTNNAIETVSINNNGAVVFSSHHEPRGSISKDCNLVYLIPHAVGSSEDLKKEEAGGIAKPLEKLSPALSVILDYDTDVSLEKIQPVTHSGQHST
5-hydroxytryptamine receptor 2A, sequence (P14842 whole entry): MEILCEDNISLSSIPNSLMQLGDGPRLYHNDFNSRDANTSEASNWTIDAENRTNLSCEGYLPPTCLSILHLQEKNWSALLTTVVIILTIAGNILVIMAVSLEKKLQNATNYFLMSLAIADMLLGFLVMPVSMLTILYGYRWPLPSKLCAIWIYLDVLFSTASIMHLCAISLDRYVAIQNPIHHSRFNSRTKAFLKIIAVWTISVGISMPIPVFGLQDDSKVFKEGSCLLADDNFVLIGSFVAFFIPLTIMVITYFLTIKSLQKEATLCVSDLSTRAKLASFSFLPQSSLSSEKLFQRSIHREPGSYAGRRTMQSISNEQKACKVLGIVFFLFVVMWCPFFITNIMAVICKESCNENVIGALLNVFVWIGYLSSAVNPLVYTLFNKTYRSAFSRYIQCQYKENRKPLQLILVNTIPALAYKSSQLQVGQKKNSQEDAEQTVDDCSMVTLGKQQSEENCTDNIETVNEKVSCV

Structure (SMILES)	Ki [1] [nM]	Ki [2] [nM]	Ki [3] [nM]	Ki [4] [nM]	Ki [5] [nM]	Ki (D(2) dopamine receptor; read-out: Ki) [nM]	Ki (D(1A) dopamine receptor; read-out: Ki) [nM]	Ki (D(2) dopamine receptor)	Ki (D(1A) dopamine receptor)	Ki [6] [nM]
O=C1C2C3C=CC(C3)C2C(=O)N1OCCN1CCN(c2ncccn2)CC1 (stereo not drawn)	384	> 10000	–	–	–	–	–	–	–	–
O=C1C2C3C=CC(C3)C2C(=O)N1OCCN1CCN(c2ccccn2)CC1 (stereo not drawn)	382	3510	> 10000	–	–	–	–	–	–	–
O=C1C2C3C=CC(C3)C2C(=O)N1OCCCN1CCN(c2cccc(C(F)(F)F)c2)CC1 (stereo not drawn)	5.13	2680	> 10000	358	4680	670	4510	–	–	–
O=C1C2C3C=CC(C3)C2C(=O)N1OCCCN1CCN(c2ncccn2)CC1 (stereo not drawn)	49.5	118	> 10000	–	–	–	–	–	–	–
O=C1C2C3C=CC(C3)C2C(=O)N1OCCCN1CCN(c2ccccc2Cl)CC1 (stereo not drawn)	4.13	3900	423	128	3140	–	–	Not Active	Not Active	–
COc1ccccc1N1CCN(CCCON2C(=O)C3C4C=CC(C4)C3C2=O)CC1 (stereo not drawn)	0.021	> 10000	> 10000	75.3	3650	> 10000	> 10000	–	–	–
O=C1C2C3C=CC(C3)C2C(=O)N1OCCCN1CCN(c2cccc(Cl)c2)CC1 (stereo not drawn)	3.36	547	733	141	1710	–	> 10000	Not Active	–	–
O=C1C2C3C=CC(C3)C2C(=O)N1OCCCN1CCN(c2ccccn2)CC1 (stereo not drawn)	30.3	> 10000	> 10000	–	–	–	–	–	–	–
COc1ccccc1N1CCN(CCON2C(=O)C3C4C=CC(C4)C3C2=O)CC1 (stereo not drawn)	45	> 10000	> 10000	–	–	–	–	–	–	–
O=C1C2C3C=CC(C3)C2C(=O)N1OCCN1CCN(c2ccccc2Cl)CC1 (stereo not drawn)	–	> 10000	> 10000	747	–	> 10000	> 10000	–	–	691
O=C1C2C3C=CC(C3)C2C(=O)N1OCCN1CCN(c2cccc(Cl)c2)CC1 (stereo not drawn)	27.1	2700	> 10000	–	–	–	–	–	–	–
O=C1C2C3C=CC(C3)C2C(=O)N1OCCN1CCN(c2cccc(C(F)(F)F)c2)CC1 (stereo not drawn)	2.14	4010	> 10000	> 10000	> 10000	> 10000	> 10000	–	–	–
